From ChEMBL document CHEMBL3091323, “Investigation of quinazolines as inhibitors of breast cancer resistance protein (ABCG2)” (Bioorg Med Chem, 2013)
Activity calls are given as the source filed them. The calls are words filed in the database; no cut-off is given here.

Tests used:
[1] = molecular target: MRP1 (Homo sapiens, UniProt P33527); experiment: (§1) Inhibition of MRP1 in human 2008 cells assessed as Calcein AM accumulation at 10 uM treated 30 mins before Calcein AM addition measured up to 90 mins by fluorescence assay relative to control; type: cell-based; settings: human, 2008 cells, probe Calcein AM
[2] = molecular target: T1, Broad substrate specificity ATP-binding cassette transporter ABCG2 (Homo sapiens, UniProt Q9UNQ0); experiment: Inhibition of human BCRP expressed in MDCK2 cells assessed as Hoechst 33342 accumulation treated 30 mins before Hoechst 33342 addition measured up to 120 mins by fluorescence assay; type: cell-based, MDCK-II
T1 sequence (Q9UNQ0 whole entry): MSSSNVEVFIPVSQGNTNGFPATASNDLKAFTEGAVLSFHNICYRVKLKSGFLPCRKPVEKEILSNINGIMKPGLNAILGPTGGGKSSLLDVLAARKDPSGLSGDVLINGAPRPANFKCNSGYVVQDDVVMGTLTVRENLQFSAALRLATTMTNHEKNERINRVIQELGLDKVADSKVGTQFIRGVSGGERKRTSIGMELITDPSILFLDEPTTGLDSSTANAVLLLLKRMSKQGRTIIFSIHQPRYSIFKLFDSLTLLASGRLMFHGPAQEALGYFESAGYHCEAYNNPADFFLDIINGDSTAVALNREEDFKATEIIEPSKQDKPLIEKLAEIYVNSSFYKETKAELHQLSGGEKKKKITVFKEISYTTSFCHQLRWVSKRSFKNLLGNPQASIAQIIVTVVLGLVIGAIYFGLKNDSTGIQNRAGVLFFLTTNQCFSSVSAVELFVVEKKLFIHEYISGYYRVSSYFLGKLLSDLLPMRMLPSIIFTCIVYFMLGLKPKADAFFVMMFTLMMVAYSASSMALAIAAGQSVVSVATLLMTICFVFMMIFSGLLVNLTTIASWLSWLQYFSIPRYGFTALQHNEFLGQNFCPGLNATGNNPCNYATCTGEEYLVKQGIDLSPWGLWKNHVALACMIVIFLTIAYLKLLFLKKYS

[3] = molecular target: MDR1 (Homo sapiens, UniProt P08183); experiment: (§2) Inhibition of MDR1 in human doxorubicin-resistant A2780adr cells assessed as Calcein AM accumulation at 10 uM treated 30 mins before Calcein AM addition measured up to 90 mins by fluorescence assay relative to control; type: cell-based, A2780 ADR; settings: doxorubicin-resistant A2780adr cells, probe Calcein AM
[4] = molecular target: T1, Broad substrate specificity ATP-binding cassette transporter ABCG2; experiment: Inhibition of human BCRP expressed in MDCK2 cells assessed as pheophorbide A accumulation treated 30 mins before pheophorbide A addition measured up to 120 mins by flow cytometry; type: cell-based, MDCK-II
[5] = molecular target: T2, ATP-dependent translocase ABCB1 (Homo sapiens, UniProt P08183); experiment: Inhibition of MDR1 in human doxorubicin-resistant A2780adr cells assessed as Calcein AM accumulation treated 30 mins before Calcein AM addition measured up to 90 mins by fluorescence assay; type: cell-based, A2780 ADR
[6] = system: BCRP; experiment: Therapeutic index, ratio of GI50 for MDCK cells to IC50 for human BCRP expressed in MDCK2 cells; settings: dog
[7] = Cytotoxicity against MDCK cells after 72 hrs by MTT assay; type: cell-based, Canis lupus familiaris; settings: dog
In short: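 MTT assay in MDCK BCRP and parental MDCK cells: 2500 cells/well, 6 h attachment at 37 °C, 5% CO₂, compounds up to 100 µM for 72 h. MTT (5 mg/ml solution) added for 1 h, then lysis in DMSO. Absorbance read at 544 nm with 710 nm background correction. Controls were 10% DMSO medium and PBS only. GI₅₀ derived.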

[8] = Reduction of plasma membrane expression of BCRP expressing reporter gene GFP in BCRP-MDCK2 cells at 0.5 to 1.8 uM after 72 hrs by fluorescence assay relative to control; type: functional, cell-based; parameters: scale not given: the % may be the effect or the level left; settings: Canis lupus familiaris, MDCK-II
In short: (§3)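 MDCK II cells transfected with human wild-type BCRP cDNA C-terminally fused to GFP. Seeded at 100,000 cells/well and treated 4 h later at final 0.5, 1.0 and 1.8 µM for 72 h at 37 °C. Surface BCRP measured by 5D3 antibody binding (FL2, 585 nm) and total BCRP by GFP (FL1, 520 nm) on a flow cytometer, gated on scatter. Geometric means normalized to untreated cells as 100%.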

[9] = system: MDCK-II; experiment: Increase of plasma membrane expression of BCRP expressing reporter gene GFP in BCRP-MDCK2 cells at 0.5 to 1.8 uM after 72 hrs by fluorescence assay; type: functional, cell-based; settings: Canis lupus familiaris, in the assay text read “total expression” for “plasma membrane expression”; in short: as §3
[10] = molecular target: Multidrug resistance-associated protein 1 (Homo sapiens, UniProt P33527); experiment: as §1; type: cell-based; settings: human, 2008, 10 µM
[11] = molecular target: T2, ATP-dependent translocase ABCB1; experiment: as §2; type: cell-based, A2780 ADR; settings: a2780 adr, 10 µM
[12] = molecular target: T1, Broad substrate specificity ATP-binding cassette transporter ABCG2; experiment: Reversal of human BCRP-mediated multidrug resistant in MDCK2 cells assessed as increase of Hoechst 33342-induced cytotoxicity at 1 to 5 uM after 72 hrs by MTT assay; type: cell-based; settings: mdck-ii
In short: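 MDR reversal by MTT assay in MDCK BCRP cells with compounds at final 1 µM and 5 µM. Dose–response curves to Hoechst 33342 were compared with and without inhibitor and against sensitive MDCK cells. Conditions as for the MTT cytotoxicity assay: 2500 cells/well, 72 h, absorbance at 544/710 nm.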

MRP1, sequence (P33527 whole entry): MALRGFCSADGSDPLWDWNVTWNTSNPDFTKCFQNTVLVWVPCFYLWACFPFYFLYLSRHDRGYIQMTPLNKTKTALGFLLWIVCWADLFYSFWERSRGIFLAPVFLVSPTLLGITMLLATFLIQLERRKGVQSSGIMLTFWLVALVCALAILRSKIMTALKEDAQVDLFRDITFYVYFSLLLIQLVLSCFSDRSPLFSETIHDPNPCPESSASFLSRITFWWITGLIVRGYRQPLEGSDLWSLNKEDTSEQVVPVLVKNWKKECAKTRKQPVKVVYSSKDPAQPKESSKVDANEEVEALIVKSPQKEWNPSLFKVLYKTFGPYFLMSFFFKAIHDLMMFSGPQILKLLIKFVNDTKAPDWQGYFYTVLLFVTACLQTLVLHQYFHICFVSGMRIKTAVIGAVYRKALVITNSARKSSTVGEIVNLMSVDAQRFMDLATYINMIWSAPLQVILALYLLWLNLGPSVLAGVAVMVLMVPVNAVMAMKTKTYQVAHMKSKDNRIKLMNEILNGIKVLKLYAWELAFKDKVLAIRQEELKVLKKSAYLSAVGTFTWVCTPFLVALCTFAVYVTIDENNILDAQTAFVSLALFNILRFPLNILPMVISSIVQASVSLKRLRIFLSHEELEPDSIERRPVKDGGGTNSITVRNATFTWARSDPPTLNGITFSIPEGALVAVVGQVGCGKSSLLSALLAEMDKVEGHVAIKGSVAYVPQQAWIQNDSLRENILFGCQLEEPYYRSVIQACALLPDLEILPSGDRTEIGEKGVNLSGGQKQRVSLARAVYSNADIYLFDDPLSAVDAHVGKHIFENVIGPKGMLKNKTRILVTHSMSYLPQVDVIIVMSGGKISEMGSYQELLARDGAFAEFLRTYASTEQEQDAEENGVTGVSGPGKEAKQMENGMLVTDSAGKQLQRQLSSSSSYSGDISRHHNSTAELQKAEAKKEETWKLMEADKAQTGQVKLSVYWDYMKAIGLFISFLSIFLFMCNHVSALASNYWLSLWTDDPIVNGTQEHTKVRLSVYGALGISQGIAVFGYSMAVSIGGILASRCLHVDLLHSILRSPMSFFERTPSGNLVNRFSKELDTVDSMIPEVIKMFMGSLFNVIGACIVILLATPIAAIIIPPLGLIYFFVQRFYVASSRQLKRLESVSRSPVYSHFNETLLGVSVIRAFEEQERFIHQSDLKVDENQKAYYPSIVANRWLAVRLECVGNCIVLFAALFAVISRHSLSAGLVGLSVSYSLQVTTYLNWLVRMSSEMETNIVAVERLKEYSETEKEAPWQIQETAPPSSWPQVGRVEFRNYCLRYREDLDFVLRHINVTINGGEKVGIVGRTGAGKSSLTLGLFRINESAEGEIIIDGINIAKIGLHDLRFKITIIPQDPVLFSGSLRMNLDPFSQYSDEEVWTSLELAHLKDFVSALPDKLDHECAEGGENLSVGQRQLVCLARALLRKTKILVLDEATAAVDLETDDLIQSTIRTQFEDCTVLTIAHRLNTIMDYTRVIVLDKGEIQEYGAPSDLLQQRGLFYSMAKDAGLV
MDR1, sequence (P08183 whole entry): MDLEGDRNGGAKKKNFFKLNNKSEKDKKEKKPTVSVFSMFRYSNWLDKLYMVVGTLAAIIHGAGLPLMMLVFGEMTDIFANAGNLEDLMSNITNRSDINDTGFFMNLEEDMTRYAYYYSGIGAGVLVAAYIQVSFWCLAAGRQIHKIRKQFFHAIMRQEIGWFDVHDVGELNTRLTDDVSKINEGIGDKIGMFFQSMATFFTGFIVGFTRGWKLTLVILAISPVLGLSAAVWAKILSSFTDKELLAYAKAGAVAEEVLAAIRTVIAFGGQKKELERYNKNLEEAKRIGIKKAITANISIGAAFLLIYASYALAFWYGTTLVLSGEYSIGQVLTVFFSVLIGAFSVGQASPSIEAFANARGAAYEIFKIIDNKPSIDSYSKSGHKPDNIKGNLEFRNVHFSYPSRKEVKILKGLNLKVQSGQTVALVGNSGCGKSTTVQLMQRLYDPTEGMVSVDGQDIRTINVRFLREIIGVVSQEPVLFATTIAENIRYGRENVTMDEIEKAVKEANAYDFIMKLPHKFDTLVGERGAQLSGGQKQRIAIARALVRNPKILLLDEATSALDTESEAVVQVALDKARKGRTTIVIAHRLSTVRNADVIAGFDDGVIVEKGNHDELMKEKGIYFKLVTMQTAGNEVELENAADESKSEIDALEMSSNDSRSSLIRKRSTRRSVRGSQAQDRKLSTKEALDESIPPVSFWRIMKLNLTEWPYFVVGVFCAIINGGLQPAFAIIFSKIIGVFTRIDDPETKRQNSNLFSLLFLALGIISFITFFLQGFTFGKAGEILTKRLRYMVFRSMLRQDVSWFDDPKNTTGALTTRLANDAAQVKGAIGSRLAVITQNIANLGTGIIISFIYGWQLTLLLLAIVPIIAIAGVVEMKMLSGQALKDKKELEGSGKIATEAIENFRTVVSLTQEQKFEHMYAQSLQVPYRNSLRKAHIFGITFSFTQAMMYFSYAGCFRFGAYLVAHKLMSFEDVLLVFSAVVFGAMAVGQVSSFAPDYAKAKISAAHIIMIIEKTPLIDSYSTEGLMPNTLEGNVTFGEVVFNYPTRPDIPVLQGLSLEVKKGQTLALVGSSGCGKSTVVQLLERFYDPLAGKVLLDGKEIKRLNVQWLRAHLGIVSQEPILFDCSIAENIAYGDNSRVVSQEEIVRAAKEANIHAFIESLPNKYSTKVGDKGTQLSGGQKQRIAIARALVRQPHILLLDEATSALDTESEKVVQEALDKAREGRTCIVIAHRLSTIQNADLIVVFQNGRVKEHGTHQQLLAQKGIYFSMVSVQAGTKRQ
T2 sequence (P08183 whole entry): as above
Multidrug resistance-associated protein 1, sequence (P33527 whole entry): as the sequence (P33527 whole entry) above

Row | SMILES | inhibition at 90 min, 10 µM [1] [%] | IC50 [2] [µM] | inhibition at 90 min, 10 µM [3] [%] | IC50 [4] [µM] | further results
1 | COc1ccc(-c2nc(Nc3cccc(C(F)(F)F)c3)c3ccccc3n2)cc1OC | > 50 | 0.3 | > 50 | 0.24 | 
2 | COc1cc2ncnc(Nc3cccc(Br)c3)c2cc1OC |  | 1.73 |  | 2.32 | 
3 | COc1cc2ncnc(Nc3cccc(C#N)c3)c2cc1OC |  | 1.06 |  | 0.93 | 
4 | COc1ccc(Nc2ncnc3ccccc23)cc1OC |  | 4.79 |  | 3.38 | 
5 | COc1ccc(-c2nc(Nc3cccc(O)c3)c3ccccc3n2)cc1OC | > 50 | 0.14 | > 50 | 0.11 | IC50 [5]: 18.2 µM; selectivity ratio ([6]; mdck2): 33; GI50 at 72 h [7]: 4.61 µM
6 | COc1ccc(-c2nc(Nc3cccc(C#N)c3)c3ccccc3n2)cc1OC | > 50 |  | > 50 |  | 
7 | COc1ccc(Nc2nc(Nc3ccc(OC)c(OC)c3)c3cc(OC)c(OC)cc3n2)cc1OC |  | 1.74 |  | 1.52 | 
8 | COc1cc2nc(Nc3cccc(C#N)c3)nc(Nc3cccc(C#N)c3)c2cc1OC |  | 0.48 |  | 0.47 | 
9 | COc1ccc(-c2nc(Nc3cccc([N+](=O)[O-])c3)c3ccccc3n2)cc1OC | > 50 |  | > 50 |  | IC50 [5]: 9.56 µM; Activity [8]: 75%; Activity [9]: Active; GI50 at 72 h [7]: 20.8 µM
10 | COc1cc2ncnc(Nc3cccc(C(F)(F)F)c3)c2cc1OC |  | 2.4 |  | 1.98 | 
11 | COc1ccc(-c2nc(Nc3ccccc3)c3ccccc3n2)cc1OC | > 50 | 1.99 | > 50 | 4.09 | 
12 | COc1cc2ncnc(Nc3ccccc3[N+](=O)[O-])c2cc1OC |  | 3.8 |  | 3.97 | 
13 | COc1cc2ncnc(Nc3ccc(F)c(Cl)c3)c2cc1OCCCN1CCOCC1 [GEFITINIB] |  |  |  |  | Activity [8]: Active; Activity [9]: Active; GI50 at 72 h [7]: 1.45 µM
14 | COc1cc2ncnc(Nc3cccc([N+](=O)[O-])c3)c2cc1OC |  | 0.81 |  | 0.91 | selectivity ratio [6]: 1.85; Activity [8]: 60%; Activity [9]: inactive; GI50 at 72 h [7]: 1.5 µM
15 | O=[N+]([O-])c1cccc(Nc2ncnc3ccccc23)c1 |  | 1.13 |  | 0.89 | selectivity ratio [6]: 16; Activity [8]: inactive; Activity [9]: Active; GI50 at 72 h [7]: 18.3 µM
16 | Brc1cccc(Nc2nc(-c3ccccc3)nc3ccccc23)c1 |  |  |  |  | IC50 [5]: 12.4 µM

Row | SMILES | inhibition at 90 min, 10 µM [1] [%] | IC50 [2] [µM] | inhibition at 90 min, 10 µM [3] [%] | IC50 [4] [µM] | further results
17 | COc1cc2nc(Nc3cccc([N+](=O)[O-])c3)nc(Nc3cccc([N+](=O)[O-])c3)c2cc1OC |  | 0.33 |  | 0.32 | 
18 | FC(F)(F)c1cccc(Nc2ncnc3ccccc23)c1 |  | 0.94 |  | 1.55 | 
19 | COc1ccc(-c2nc(Nc3ccccc3O)c3ccccc3n2)cc1OC | > 50 | 0.26 | > 50 | 0.29 | 
20 | Oc1cccc(Nc2nc(-c3ccccc3)nc3ccccc23)c1 |  | 0.15 |  |  | inhibition (INH) [10]: Not Active; selectivity ratio ([6]; mdck2): 340; inhibition (INH) [11]: Not Active; GI50 at 72 h [7]: 51.1 µM; Activity [12]: Active
21 | COc1ccc(Nc2ncnc3cc(OC)c(OC)cc23)cc1OC |  | 7.38 |  | 3.79 | 
22 | COc1ccc(-c2nc(Nc3cccc(Br)c3)c3ccccc3n2)cc1OC | > 50 | 0.29 | > 50 | 0.4 | IC50 [5]: 11.8 µM
23 | COc1ccc(-c2nc(Nc3ccccc3[N+](=O)[O-])c3ccccc3n2)cc1OC | > 50 | 0.64 | > 50 | 1.55 | 
24 | COc1cc2nc(Nc3cccc(Br)c3)nc(Nc3cccc(Br)c3)c2cc1OC |  | 0.67 |  | 0.86 | 
25 | N#Cc1cccc(Nc2ncnc3ccccc23)c1 |  | 1.18 |  | 2.03 | 
26 | COc1ccc(Nc2nc(-c3ccc(OC)c(OC)c3)nc3ccccc23)cc1OC | > 50 | 0.42 | > 50 | 0.61 | IC50 [5]: 3.49 µM
27 | Brc1cccc(Nc2ncnc3ccccc23)c1 |  | 1.08 |  | 1.48 | 
28 | O=[N+]([O-])c1cccc(Nc2nc(-c3ccccc3)nc3ccccc23)c1 |  |  |  |  | inhibition (INH) [10]: Not Active; inhibition (INH) [11]: Not Active; Activity [8]: inactive; Activity [9]: Active; GI50 at 72 h [7]: 67.8 µM
29 | COc1cc2ncnc(Nc3ccc([N+](=O)[O-])cc3)c2cc1OC |  | 2.92 |  | 2.46 | 
30 | COc1cc2nc(Nc3cccc(C(F)(F)F)c3)nc(Nc3cccc(C(F)(F)F)c3)c2cc1OC |  | 0.8 |  | 0.61 | 
31 | COc1ccc(-c2nc(Nc3ccc(O)cc3)c3ccccc3n2)cc1OC | > 50 | 0.47 | > 50 | 0.68 | 
